# Screens deposited in PubChem by Johns Hopkins Ion Channel Center.
# Only some compounds are listed: those with a hit (about 3.7% of all), similar ones and a draw of the others.
# KCNK9 block – human KCNK9 channel inhibition | 310,000 tested, 1.2% active | HEK293 KCNK9, FluxOR thallium flux fluorescence; stronger effect = lower value | B-score at 10 µM | Q9NPC2;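 active means ratio B-score over 3 SD below the library mean, with starting fluorescence within 5 SD of its mean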;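 further: negative B-score means less thallium flux so channel inhibition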
# KCNQ1 block – inhibitors of human KCNQ1 potassium channel; AID 2642; 310,000 tested, 1.3% active; B-score at 10 µM; CHO-K1 KCNQ1, FluxOR thallium flux fluorescence; stronger effect = higher value; P51787;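 active means compounds whose thallium flux B-score, printed positive for inhibition, exceeds three library SD while starting fluorescence stays within three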;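 further: channel opened by potassium depolarization with thallium stimulus after 20 min compound exposure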
# KCNQ1 act – potentiators or activators of human KCNQ1 potassium channel. P51787. CHO-K1 KCNQ1, thallium flux FluxOR fluorescence; stronger effect = higher value. B-score at 10 µM. 310,000 tested, 0.35% active. AID 2648;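 active means fluorescence ratio B-score, a plate-corrected score, at least three library SD, with initial intensity B-score within 5 SD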
#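 Assay system: CHO-K1 cells stably expressing KCNQ1; Medium: assay buffer with matched DMSO; Also added: K+/Tl+ depolarizing stimulus; Dosing: single dose; Timing: dye 90 min, compound 20 min, room temperature; Measured by: kinetic FluxOR thallium fluorescence, 10-s 1-Hz baseline, 110-s post-stimulus read; Read-out: peak-minus-minimum fluorescence over initial fluorescence, negative-control normalized, B-scored.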
# KCNK3 block – human KCNK3 channel inhibition, primary screen | B-score at 10 µM | O14649 | CHO-KCNK3 thallium flux, FluxOR fluorescence; stronger effect = lower value | AID 602410 | 340,000 tested, 0.84% active;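 active means B-score under library mean minus 4 SD, starting fluorescence ratio at most library mean plus 5 SD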;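 further: more negative B-score means stronger inhibition of thallium flux through KCNK3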
# hERG rescue – hERG (human) protection from proarrhythmic block. Q12809. CHO-hERG, FluxOR thallium flux, dofetilide IC70 present. activation (rescue from dofetilide block), less the hit threshold, % at 10 µM. 310,000 tested, 0.51% active. AID 1511;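 active means activation above the mean of controls blocked by dofetilide plus 5 SD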;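 further: thallium influx through hERG after potassium depolarization seen as dye fluorescence rise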
# Target sequence (Q12809 whole entry, looked up): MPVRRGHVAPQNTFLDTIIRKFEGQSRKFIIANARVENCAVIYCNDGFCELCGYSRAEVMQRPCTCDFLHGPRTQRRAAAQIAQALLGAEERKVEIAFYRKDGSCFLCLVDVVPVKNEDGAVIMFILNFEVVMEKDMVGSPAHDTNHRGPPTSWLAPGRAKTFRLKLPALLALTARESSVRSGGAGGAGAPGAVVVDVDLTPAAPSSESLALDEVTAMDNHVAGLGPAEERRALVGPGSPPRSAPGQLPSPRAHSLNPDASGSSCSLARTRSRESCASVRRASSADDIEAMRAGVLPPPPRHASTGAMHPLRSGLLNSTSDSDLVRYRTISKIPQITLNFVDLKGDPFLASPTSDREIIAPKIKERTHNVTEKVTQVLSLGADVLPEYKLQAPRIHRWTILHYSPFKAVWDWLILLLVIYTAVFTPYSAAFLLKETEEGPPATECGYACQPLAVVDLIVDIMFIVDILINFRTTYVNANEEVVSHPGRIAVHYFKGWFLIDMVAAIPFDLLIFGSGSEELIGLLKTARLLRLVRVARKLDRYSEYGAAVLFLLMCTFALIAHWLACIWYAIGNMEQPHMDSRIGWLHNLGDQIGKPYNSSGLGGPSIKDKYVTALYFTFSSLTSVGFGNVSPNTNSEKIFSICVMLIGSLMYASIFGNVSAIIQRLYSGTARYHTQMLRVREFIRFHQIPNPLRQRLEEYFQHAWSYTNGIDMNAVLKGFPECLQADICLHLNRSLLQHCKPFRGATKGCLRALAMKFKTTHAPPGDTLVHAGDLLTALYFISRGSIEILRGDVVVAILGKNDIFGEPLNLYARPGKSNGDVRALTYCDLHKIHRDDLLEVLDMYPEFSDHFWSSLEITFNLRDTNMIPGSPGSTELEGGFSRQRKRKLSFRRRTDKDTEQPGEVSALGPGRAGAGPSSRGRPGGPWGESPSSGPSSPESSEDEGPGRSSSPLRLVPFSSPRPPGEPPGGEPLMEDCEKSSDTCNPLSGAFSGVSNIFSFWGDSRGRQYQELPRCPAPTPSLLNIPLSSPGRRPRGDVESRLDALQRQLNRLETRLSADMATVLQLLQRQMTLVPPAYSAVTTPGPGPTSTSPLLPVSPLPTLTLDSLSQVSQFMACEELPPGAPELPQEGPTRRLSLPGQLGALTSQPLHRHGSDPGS
# Kir21 block – inhibitors of mouse Kir2.1 inward-rectifier potassium channel | 310,000 tested, 0.85% active | HEK293-Kir2.1, FluxOR thallium flux fluorescence; stronger effect = lower value | B-score at 10 µM | P35561 | AID 1672;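 active means fluorescence ratio B-score at or below minus 3 SD of library scores, with starting-brightness B-score within 2 SD, cut at about -4.2 in these data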;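 further: channel flux triggered by added potassium and thallium sulfate stimulus; B-score of peak minus minimum fluorescence over baseline after thallium stimulus; more negative B-score means stronger Kir2.1 block with less thallium influx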
# Hits are given with their value; . = inactive; / = no result given.
SMILES,KCNK9 block,KCNQ1 block,KCNQ1 act,KCNK3 block,hERG rescue,Kir21 block
COc1ccc(/C=N\NC(=O)c2ccccc2Br)cc1COc1c(F)c(F)cc(F)c1F,.,6,.,.,.,.
O=C1NC(c2ccc(-c3ccccc3[N+](=O)[O-])o2)C(C(=O)c2ccccc2)C(O)(C(F)(F)F)N1 (configuration not stated),.,.,.,.,.,.
Cc1c(-c2ccccc2)oc2c(C(=O)N3CCN(c4ccc([N+](=O)[O-])cc4)CC3)cccc2c1=O,-7.1,.,.,.,.,.
Cc1cc(Cl)ccc1OCCCC(=O)N1CCN(S(=O)(=O)c2ccccc2)CC1,.,.,.,.,.,.
O=C(COC(=O)c1cc[n+]([O-])cc1)Nc1cccc(F)c1,/,/,/,.,/,/
Cc1ccc(S(=O)(=O)N2CCOCC2)cc1NC(=O)COc1cccc(Oc2ccccc2)c1,.,6,.,.,.,.
O=C(/C(=C/O)N=Nc1ccccc1)c1ccncc1,-7.59,.,.,.,.,.
C[C@H](NC(=O)OC(C)(C)C)c1nnc(SCC(=O)Nc2cccc(Cl)c2)o1,.,.,.,.,.,-4.3
O=C1C2CCC(C2)C1CN1CCOCC1 (configuration not stated),/,/,/,.,/,/
CCCN(CCC)C(=O)CC(c1ccccc1)c1ccc(C)cc1O (configuration not stated),.,.,.,.,.,.
CCc1nc(N2CCCC(C)C2)c2oc3ccccc3c2n1 (configuration not stated),-7.42,.,.,.,.,.
O=C(O)C1CCN(C(=O)CSc2nc3ccccc3s2)CC1,.,.,.,.,.,.
CC(C)c1ccccc1NC(=O)CNC(C)c1ccc(F)cc1 (configuration not stated),.,.,.,.,.,-5.51
O=C(Cc1coc2ccc3ccccc3c12)NCc1ccccc1,.,.,.,.,.,.
CCOc1cc(CNCc2ccccc2)ccc1OCC(=O)NC1CCCCC1,.,.,.,.,.,-4.4
COc1ccc(-c2nn3c(-c4ccccc4)nnc3s2)cc1,.,.,.,.,.,.
CN(c1cccc(NC(=O)CN(c2cccc(Cl)c2)S(=O)(=O)c2ccc(Cl)cc2)c1)S(C)(=O)=O,-7.3,.,.,.,.,.
Cc1cc(N/N=C/c2c[nH]c3ccccc23)c2ccccc2n1,.,.,.,.,.,.
CCn1c2c(c(=N)c3c1CCC3)CCCC2,.,.,.,.,.,.
CCOC(=O)C1CCN(C(=O)C(=O)Nc2ccc3nc4n(c(=O)c3c2)CCCCC4)CC1,.,.,.,.,.,.
O=[N+]([O-])c1ccc(CN2CCN(c3ccc([N+](=O)[O-])cc3)CC2)cc1,.,.,.,.,.,.
O=C(Cn1c2ccc(F)cc2c2nc3n(c(=O)c21)CCS3)NCC1CCCO1 (configuration not stated),.,.,.,.,.,.
N#Cc1ccc(S(=O)(=O)N2CCN(C(=O)c3cn(-c4ccccc4)nc3-c3cccnc3)CC2)cc1,/,/,/,.,/,/
O=C(N/N=C/c1ccc[nH]1)c1ccc(O)cc1,.,.,.,.,.,.
O=C(NN1C(=O)/C(=C/c2ccc(O)cc2)SC1=S)c1cccc(O)c1,-9.1,8,.,.,.,.
SMILES,KCNK9 block,KCNQ1 block,KCNQ1 act,KCNK3 block,hERG rescue,Kir21 block
CC(C)c1ccc(OCC(=O)NC2CCCC2)cc1,.,.,.,.,.,.
Cc1ccc(Oc2cc(NC(=O)CCCn3nc([N+](=O)[O-])c(Cl)c3C)cc([N+](=O)[O-])c2)cc1,.,7,.,.,.,.
N#CC1=C(N)NC(SCC(=O)c2ccc(Cl)cc2)=C(C#N)C12CCCC2,.,7,.,.,.,.
Cc1ccccc1C(=O)Nc1ccccc1NC(=O)c1ccccc1Br,.,.,.,.,.,.
O=S(=O)(c1ccc(SCc2ccc(Br)cc2)nc1)N1CCCCC1,/,/,/,-10,/,/
Cc1ccc(S(=O)(=O)Nc2cc(C(C)C)c(O)cc2C)cc1,.,.,.,.,.,-6.47
Cc1onc(-c2c(Cl)cccc2Cl)c1-c1nc2cc(Cl)ccc2c(=O)o1,/,/,/,.,/,/
Oc1cccc(C=NN=C2c3ccccc3-c3ccccc32)c1,/,/,/,-9,/,/
O=C(NC(=S)Nc1ccccc1)c1ccc(Br)o1,.,.,13,.,.,.
CN1CCN(CC(=O)Nc2ccccc2Sc2ccccc2)CC1,.,.,.,.,.,.
COc1ccc(CNC(=O)c2ccc3c(c2)N(C)CCS3)cc1,.,.,.,.,.,.
O=C(COC(=O)c1ccc(Br)o1)NCc1ccc(Cl)cc1,/,/,/,.,/,/
Cn1c(SCC(=O)N2c3ccccc3Sc3ccc(Cl)cc32)nnc1-c1ccco1,/,/,/,.,/,/
COc1ccc(/C=N/n2c(-c3ccccc3)n[nH]c2=S)cc1,.,.,.,.,.,.
Cc1ccc(C)c(S(=O)(=O)NCc2ccc(C(=O)N3CCCCC3C)cc2)c1 (configuration not stated),-6.8,.,.,.,.,.
O=C(C=Cc1ccc2c(c1)OCO2)c1ccccc1,/,/,/,.,/,/
COC(CN1CCc2c(C)nc3c(C#N)cnn3c21)OC,.,.,.,.,6.3,.
O=C(CCn1c(=O)c2sccc2n(CC(=O)OCc2ccccc2)c1=O)NCc1ccccc1,.,.,.,.,5.2,.
CCCCCCCCCn1c2c(c(=N)c3c1CCC3)CCCC2,.,10,.,-12,.,-15
COc1cc2c(cc1Cl)C(=O)C(F)(c1ccccc1)C(=O)N2 (configuration not stated),.,.,.,.,.,.
CCn1c(=O)c(C(=O)NCCCc2ccccc2)c(O)c2ccccc21,.,6,.,.,.,.
COC(=O)c1ccc(/C=C/C(=O)OCC(=O)c2ccc[nH]2)cc1,/,/,/,.,/,/
COc1ccc2[nH]c(=O)c(CN(Cc3nnnn3Cc3ccco3)C3CCCCC3)cc2c1,.,.,.,.,.,-4.45
O=C(NCCc1ccc(OC(F)F)cc1)C1CC(=O)N(c2ccc3c(c2)OCCO3)C1 (configuration not stated),/,/,/,.,/,/
C(=C\c1ccccc1)/CSc1nnc(-c2ccccc2)n1Cc1ccco1,.,.,.,.,.,-5.4
Cc1onc(-c2ccccc2)c1CNC(=O)C1COc2ccccc2O1 (configuration not stated),.,.,.,.,.,-5.4
Oc1c(N=Nc2ccccn2)ccc2ccccc12,.,.,29,.,24.6,.
O=C(c1ccccc1F)N(NC(=O)C(O)(c1ccccc1)c1ccccc1)c1ccccc1,.,.,.,.,.,.
O=C(c1ccccc1)c1ccc(OCC(O)CNCc2cccc(Cl)c2)cc1 (configuration not stated),.,.,.,.,.,-8.4
